Measured values published in ChEMBL document CHEMBL3102820, “Developing bivalent ligands to target CUG triplet repeats, the causative agent of myotonic dystrophy type 1” (J Med Chem, 2013).
The source made the active and inactive calls. The rule behind the calls is not given here.

Assays:
[1] = Inhibition of biotin-labeled (CUG)12 RNA (unknown origin)-MBNL1 interaction by SPR analysis
How it was run: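 SPR in 1X PBS with Tween-20 and excess competitor tRNA. Biotinylated (CUG)12 was immobilized on a streptavidin chip and pre-incubated with ligand at varied concentrations to steady-state RU over 150 s. Then 0.65 μM MBNL1 was injected with ligand at the same concentration. Maximum RU at 150 s was converted to % (CUG)12 bound, normalized to the no-ligand value, and fitted for apparent IC50.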

[2] = Binding affinity to 5'-TAMRA-labeled (CUG)6 RNA (unknown origin) by fluorescence titration assay
How it was run: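 Steady-state fluorescence titration. Ligand was titrated into 5'-TAMRA-(CUG)6 in 1X PBS, and the drop in TAMRA emission was followed. Normalized intensity was plotted against ligand concentration to give a binding isotherm, which was fitted for KD.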

[3] = system: Nucleic Acid; assay: Binding affinity to (CUG)12 RNA (unknown origin) assessed as change in melting temperature at 1 equiv treated in aqueous solution by thermal denaturation assay; format: nucleic-acid assay; conditions: unidentified
[4] = system: HeLa; assay: Binding affinity to (CUG)960 RNA (unknown origin) expressed in human HeLa cells assessed as foci dispersion at 20 to 50 uM after 36 hrs by confocal microscopic analysis; format: cell-based
How it was run: (§1)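 HeLa cells, about 120,000 per well on coverslips, were transfected after 1 day with 500 ng DMPK-CTG960 plasmid (CTG0 plasmid for control cells). Ligand was given at 20, 35 or 50 μM for 36 h. Cells were then fixed and foci stained by FISH with Cy3-(CAG)10, with TO-PRO-3 nuclear stain. Confocal excitation was 405 nm (acridine ligand uptake), 555 nm (Cy3) and 639 nm (TO-PRO-3). Over 100 cells were scored for foci; two-tailed Student t test.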

[5] = Drug uptake in nucleus of human HeLa cells expressing (CUG)960 RNA at 35 uM after 36 hrs by confocal microscopic analysis; format: ADME, cell-based; how it was run: as §1
[6] = system: HeLa; assay: Drug uptake in human HeLa cells expressing (CUG)960 RNA at 35 uM after 36 hrs by confocal microscopic analysis; format: ADME, cell-based; how it was run: as §1
[7] = system: Nucleic Acid; assay: Binding affinity to (CUG)12 RNA (unknown origin) assessed as change in melting temperature at 1 equiv treated in 5% DMSO by thermal denaturation assay; format: nucleic-acid assay
[8] = Cytotoxicity against human HeLa cells assessed as cytotoxicity up to 75 uM after 24 hrs by sulforhodamine B assay
[9] = system: HeLa; assay: Binding affinity to (CUG)960 RNA (unknown origin) expressed in human HeLa cells coexpressing GFP-tagged MBNL1 assessed as MBNL1 foci dispersion throughout nucleus at Z-plane of cells at 50 uM after 10 hrs by live cell microscopic analysis; format: cell-based; conditions: unidentified
How it was run: (§2)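 HeLa cells co-transfected with DMPK-CTG960 and GFP-MBNL1 plasmids were grown on a gridded dish so each cell could be relocated by DIC. Ligand was added to 50 μM final. Time-lapse confocal images of GFP-MBNL1 foci and acridine fluorescence were taken before addition and at 3, 6 and 10 h. At 10 h, Z-stacks of 1 μm slices through the whole cell were taken. Untreated cells were imaged the same way.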

[10] = system: HeLa; assay: Binding affinity to (CUG)960 RNA (unknown origin) expressed in human HeLa cells coexpressing GFP-tagged MBNL1 assessed as MBNL1 foci dispersion throughout nucleus at 50 uM after 3 to 10 hrs by live cell microscopic analysis; format: cell-based; how it was run: as §2
[11] = Drug uptake in human HeLa cell nuclear membrane expressing (CUG)960 RNA coexpressing GFP-tagged MBNL1 at 50 uM after 3 to 10 hrs by live cell microscopic analysis; format: ADME, cell membranes; how it was run: as §2
[12] = Drug uptake in human HeLa cell membrane expressing (CUG)960 RNA coexpressing GFP-tagged MBNL1 at 50 uM after 3 to 10 hrs by live cell microscopic analysis; format: ADME, cell-based; how it was run: as §2
[13] = system: Nucleic Acid; assay: Binding affinity to (CUG)12 RNA (unknown origin) assessed as change in melting temperature by thermal denaturation assay; format: nucleic-acid assay
[14] = Inhibition of (CUG)12 RNA (unknown origin)-MBNL1 interaction after 10 to 15 mins

## Nc1nc(N)nc(NCCCCNc2c3ccccc3nc3ccc(C(=O)NCCOCCOCCOCCOCCOCCNC(=O)c4ccc5nc6ccccc6c(NCCCCNc6nc(N)nc(N)n6)c5c4)cc23)n1
[1]
  IC50: 43 µM

## Nc1nc(N)nc(NCCCCNc2c3ccccc3nc3c(C(=O)NCCNCCNCCNCCNC(=O)c4cccc5c(NCCCCNc6nc(N)nc(N)n6)c6ccccc6nc45)cccc23)n1
[1]
  IC50: 6 µM
[2]
  Kd: 3.8 µM
[3]
  ΔTm: 9.6 °C

## CNC(=O)c1ccc2nc3ccccc3c(NCCCCNc3nc(N)nc(N)n3)c2c1
[4]
  Activity: inactive
[5]
  Drug uptake: Not Active
[6]
  Drug uptake: Not Active
[1]
  IC50: 293 µM
[2]
  Kd: 66 µM
[7]
  ΔTm: 1.8 °C
[8]
  cytotoxicity at 24 h: < 20%

## Nc1nc(N)nc(NCCCCNc2c3ccccc3nc3c(C(=O)NCCCNCCCNCCCNC(=O)c4cccc5c(NCCCCNc6nc(N)nc(N)n6)c6ccccc6nc45)cccc23)n1
[9]
  Activity: Active
[10]
  Activity: Active
[11]
  Drug uptake: Active
[12]
  Drug uptake: Active
[4]
  Activity: Active
[5]
  Drug uptake: Active
[6]
  Drug uptake: Active
[1]
  IC50: 1.1 µM
[2]
  Kd: 0.32 µM
[3]
  ΔTm: 9.3 °C
[8]
  cytotoxicity at 24 h: < 20%

## Nc1nc(N)nc(NCCCCNc2c3ccccc3nc3ccc(C(=O)NCCOCCOCCNC(=O)c4ccc5nc6ccccc6c(NCCCCNc6nc(N)nc(N)n6)c5c4)cc23)n1
[1]
  IC50: 18 µM
[2]
  Kd: 23 µM
[7]
  ΔTm: 2.7 °C

## CC(=O)NCCCNCCCNCCCNC(=O)c1cccc2c(NCCCCNc3nc(N)nc(N)n3)c3ccccc3nc12
[13]
  ΔTm: 2.5 °C
[1]
  IC50: 15 µM

## Nc1nc(N)nc(NCCCCNc2c3ccccc3nc3c(C(=O)NCCOCCOCCOCCOCCOCCNC(=O)c4cccc5c(NCCCCNc6nc(N)nc(N)n6)c6ccccc6nc45)cccc23)n1
[1]
  IC50: 37 µM
[7]
  ΔTm: 1.8 °C

## Nc1nc(N)nc(NCCCCNc2c3ccccc3nc3c(C(=O)NCCNCCNCCNC(=O)c4cccc5c(NCCCCNc6nc(N)nc(N)n6)c6ccccc6nc45)cccc23)n1
[4]
  Activity: inactive
[5]
  Drug uptake: Not Active
[6]
  Drug uptake: Not Active
[1]
  IC50: 5 µM
[2]
  Kd: 4.8 µM
[3]
  ΔTm: 8.4 °C

## Nc1nc(N)nc(NCCCCNc2c3ccccc3nc3ccc(C(=O)NCCCNCCCCCCCCNCCCNC(=O)c4ccc5nc6ccccc6c(NCCCCNc6nc(N)nc(N)n6)c5c4)cc23)n1
[4]
  Activity: inactive
[5]
  Drug uptake: Active
[6]
  Drug uptake: Active

## COc1ccc2nc3cc(Cl)ccc3c(NCCCCNc3nc(N)nc(N)n3)c2c1
[14]
  IC50: 46 µM

## Nc1nc(N)nc(NCCCCNc2c3ccccc3nc3ccc(C(=O)NCCCOCCOCCOCCCNC(=O)c4ccc5nc6ccccc6c(NCCCCNc6nc(N)nc(N)n6)c5c4)cc23)n1
[1]
  IC50: 28 µM
[2]
  Kd: 75 µM
